From PubChem BioAssay
SENP8 block-1: inhibitors of human SENP8 protease | recombinant SENP8, Nedd8 substrate fluorescence | inhibition, % at 20 µM | Q96LD8 | AID 602440 | 360,000 tested, 0.64% active; in the data active means inhibition mostly above about 40%, no sharp cut-off; inactive means mostly below about 27%
Target sequence (Q96LD8 whole entry, looked up): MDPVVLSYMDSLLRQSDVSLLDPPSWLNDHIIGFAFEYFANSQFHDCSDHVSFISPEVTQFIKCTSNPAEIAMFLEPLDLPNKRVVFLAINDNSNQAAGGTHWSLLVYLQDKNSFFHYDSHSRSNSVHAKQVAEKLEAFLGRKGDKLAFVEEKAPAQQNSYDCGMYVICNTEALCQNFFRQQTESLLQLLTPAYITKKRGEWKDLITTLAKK
CendR NRP1 mod: alters CendR peptide binding to human NRP-1 | 360,000 tested, 0.85% active | inhibition, % at 25 µM | FAM-RPARPAR peptide binding to NRP-1, fluorescence polarization | O14786 | AID 602438;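 active means inhibition or corrected inhibition above about 18%, plus a signal ratio from 0.5 to 1.5, limit read from the data, passing the limit was not always enough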
SENP7 block: SENP7 protease inhibition. recombinant SENP7, Z-RLRGG-aminoluciferin luminescence, 40 min. inhibition, % at 5 µM. 330,000 tested, 1.5% active. AID 434973;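 active means inhibition above about 50% at the single test dose, limit read from the data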;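 further: plate controls were DMSO with enzyme for no effect and no enzyme buffer wells for full effect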
SENP1 FRET inh: SENP1 (human) catalytic domain inhibition | Q9P0U3 | recombinant SENP1 catalytic domain, CyPet-SUMO1-YPet FRET cleavage | inhibition, % at 10 µM | 360,000 tested, 0.21% active | AID 624204;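 active means inhibition at least 30% at 10 µM, raw YFP signal under a set limit, fluorescence ratio 0.5 to 1.5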;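 further: 0% = enzyme with DMSO and 100% = no enzyme wells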
Target sequence (Q9P0U3 419-644 limits assumed): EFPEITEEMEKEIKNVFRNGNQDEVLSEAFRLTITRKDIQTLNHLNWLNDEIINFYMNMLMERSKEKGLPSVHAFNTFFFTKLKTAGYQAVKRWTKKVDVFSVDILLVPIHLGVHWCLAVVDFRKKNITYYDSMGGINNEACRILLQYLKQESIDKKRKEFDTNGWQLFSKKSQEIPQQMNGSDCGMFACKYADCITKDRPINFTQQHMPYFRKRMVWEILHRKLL
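Material: hSENP1 catalytic domain, recombinant; medium: Tris pH 8 with BME, BSA, NP40 and catalase; compound: single concentration of 10 µM compound, 0.5% DMSO final; technique: FRET read of cyan and yellow fluorescence; timing: 50 min enzyme reaction, room temperature, light-protected; reagent: SFCypet-SUMO1-SFYpet substrate at 25 nM; control set: no-enzyme low, enzyme-DMSO high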
SENP6 block: SENP6 protease inhibition | Q9GZR1 | Recombinant SENP6 catalytic domain, aminoluciferin luminescence | inhibition, % at 10 µM | 330,000 tested, 1.8% active;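 active means inhibition above about 50% at the single tested dose, limit read from the data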;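 further: plate controls were DMSO wells with enzyme for no effect and DMSO wells lacking enzyme for full effect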
SENP8 block-2: SENP8 protease inhibition | purified SENP8, Z-RLRGG-aminoluciferin cleavage, luminescence | AID 2540 | inhibition, % at 10 µM | Q96LD8 | 330,000 tested, 1.2% active; in the data active means inhibition above about 50%
SENP8 conf: confirmation of human SENP8 protease inhibitors. shares compounds with SENP7 block. Recombinant SENP8, Z-RLRGG-aminoluciferin luminescence, 60 min. inhibition, % at 12.5 µM. 6,200 tested, 40% active;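 active means mean inhibition across replicates above about 50%, limit read from the data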
SENP6 conf: human SENP6 inhibition, confirmed | shares compounds with SENP7 block | recombinant SENP6, Z-RLRGG-aminoluciferin luminescence | inhibition, % at 12.5 µM | 6,200 tested, 58% active
SENP7 conf: confirmation of human SENP7 protease inhibitors; shares compounds with SENP7 block; recombinant SENP7, Z-RLRGG-aminoluciferin luminescence, 40 min; inhibition, % at 12.5 µM; 6,200 tested, 69% active; AID 488917
Casp3 SENP sel: selectivity test for SENP inhibitors: human caspase-3 inhibition; shares compounds with SENP7 block; purified caspase-3, Z-DEVD-aminoluciferin luminescence, 60 min; 6,200 tested, 60% active; inhibition, % at 12.5 µM;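 active means mean inhibition above about 50%, limit read from the data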;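 further: plate controls were enzyme with DMSO for no effect and wells without caspase-3 for full effect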
Target sequence (P42574 28-227 limits assumed): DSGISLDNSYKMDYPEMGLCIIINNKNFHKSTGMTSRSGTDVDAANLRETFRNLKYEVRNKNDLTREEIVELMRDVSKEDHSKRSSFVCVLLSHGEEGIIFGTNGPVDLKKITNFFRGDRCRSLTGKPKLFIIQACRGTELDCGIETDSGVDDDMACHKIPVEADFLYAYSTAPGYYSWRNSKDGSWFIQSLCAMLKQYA
Luc interf: luminescence interference (SENP counter-screen); shares compounds with SENP7 block; Pre-incubated SENP8/Z-RLRGG-aminoluciferin, luciferase luminescence interference; inhibition, % at 12.5 µM; 6,200 tested, 39% active;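 active means mean inhibition above about 50% when retested at one dose, limit read from the data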;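 further: plate controls were DMSO wells with completed reaction for no effect and substrate without enzyme for full effect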
* marks the source's active call; other numbers are inactive results. Rows were chosen to be rich in hits. Some 3.3% of all compounds tested hit in one or more screens of this group.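 How the source made its calls, unless noted: active means mean inhibition above about 50% in the one-dose retest (limit read from the data); inactive means the rest.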

`CSc1ccc(/C=N/NC(=O)c2cccc(O)c2)cc1` gave SENP8 block-1 -257.0, CendR NRP1 mod 2.4, SENP7 block 90.0*, SENP1 FRET inh 2.2, SENP6 block 91.3*, SENP8 block-2 75.0*, SENP8 conf 7.3, SENP6 conf 81.3*, SENP7 conf 95.7*, Casp3 SENP sel 86.1* and Luc interf 83.1*.
Screening N#Cc1c(Nc2ccc(Cl)cc2)s[nH]c1=O returned SENP8 block-1 -22.7, CendR NRP1 mod -9.6, SENP7 block 24.6, SENP1 FRET inh -43.5, SENP6 block 58.6*, SENP8 block-2 46.7, SENP8 conf 56.0*, SENP6 conf 49.4, SENP7 conf 84.7*, Casp3 SENP sel 68.7* and Luc interf 38.8.
CCCCn1nnnc1C(c1cc2ccccc2o1)N(C)CCc1ccccc1 (configuration not stated) was read as SENP8 block-1 -0.8, CendR NRP1 mod -8.9 and SENP1 FRET inh -1.8.
For CC(C)=CCC1=C(OCC(=O)O)C(=O)c2ccccc2C1=O the results were SENP8 block-1 71.6*, CendR NRP1 mod 17.2, SENP7 block 36.2, SENP1 FRET inh 4.7, SENP6 block -17.1, SENP8 block-2 76.1*, SENP8 conf 79.5*, SENP6 conf 87.1*, SENP7 conf 64.9*, Casp3 SENP sel 9.8 and Luc interf 8.9.
CC(C)(C)c1cc(NC(=O)c2ccco2)no1 was read as SENP8 block-1 9.2, CendR NRP1 mod 11.6, SENP7 block 70.7*, SENP1 FRET inh 1.2, SENP6 block 66.8*, SENP8 block-2 32.5, SENP8 conf 52.7*, SENP6 conf 56.6*, SENP7 conf 86.3*, Casp3 SENP sel 83.4* and Luc interf 56.5*.
COc1ccc(Cl)cc1C(=O)NNC(=O)CSc1nncn1C was read as SENP8 block-1 -3.5, CendR NRP1 mod 0.7, SENP7 block 5.0, SENP1 FRET inh 1.6, SENP6 block 14.5 and SENP8 block-2 10.0.
For O=C(CSc1nnc(-c2cccnc2)o1)c1cc2ccccc2oc1=O the results were SENP8 block-1 -110.5, CendR NRP1 mod -10.6, SENP7 block -5.1, SENP1 FRET inh 13.8, SENP6 block -4.4 and SENP8 block-2 -8.7.
Screening N#CCSc1ccc(-c2nc3ccccc3[nH]2)cn1 returned SENP8 block-1 -237.5, CendR NRP1 mod -3.1, SENP7 block 68.0*, SENP1 FRET inh -1.5, SENP6 block 6.7, SENP8 block-2 48.2, SENP8 conf 71.1*, SENP6 conf 68.4*, SENP7 conf 89.1*, Casp3 SENP sel 82.1* and Luc interf 73.5*.
Cc1nc2nc(-c3cccs3)[nH]c2cc1Br was read as SENP8 block-1 -206.9, CendR NRP1 mod -13.4, SENP7 block 89.9*, SENP1 FRET inh -1.0, SENP6 block 91.0*, SENP8 block-2 90.1*, SENP8 conf 92.1*, SENP6 conf 92.0*, SENP7 conf 98.9*, Casp3 SENP sel 92.7* and Luc interf 45.7.
Screening C#CCOCCOCCOCCNc1nc(N2CCN(C(=O)Cn3cc(CCCCN)nn3)CC2)nc(N2CCN(C(=O)Cn3cc(CCCCN)nn3)CC2)n1 returned SENP8 block-1 30.5, CendR NRP1 mod 16.5, SENP7 block 9.8, SENP1 FRET inh 1.9, SENP6 block 3.1 and SENP8 block-2 -0.2.
`N#Cc1ccccc1S(=O)(=O)N1CCN(Cc2cc3c(cc2Br)OCCO3)CC1` gave SENP8 block-1 -2.8, CendR NRP1 mod -11.5 and SENP1 FRET inh 0.2.
Screening CC(C)=CCC/C(C)=C/CC/C(C)=N/O returned SENP8 block-1 19.7, CendR NRP1 mod 8.5, SENP7 block 1.3, SENP1 FRET inh 1.7, SENP6 block 24.8 and SENP8 block-2 -0.3.
Screening O=C(NCc1cccc(C(F)(F)F)c1)c1[nH]c(C(F)(F)F)nc1-c1ccccc1 returned SENP8 block-1 21.8, CendR NRP1 mod 2.6 and SENP1 FRET inh 1.8.
COc1ccc(C(=O)NCc2ccc(-c3nc4ccccc4s3)cc2)cc1OC was read as SENP8 block-1 -44.6, CendR NRP1 mod -0.5, SENP7 block 3.2, SENP1 FRET inh 0.2, SENP6 block -12.5 and SENP8 block-2 -0.1.
`Clc1ccc(/C=N/NC2=Nc3cccc4cccc2c34)cc1` gave SENP8 block-1 25.2, CendR NRP1 mod -90.5, SENP7 block 2.2, SENP1 FRET inh 18.1, SENP6 block -21.5 and SENP8 block-2 -18.4.
C[C@@H]1CN([C@@H](C)CO)C(=O)CCCn2nncc2CO[C@@H]1CN(C)C(=O)Nc1ccc2c(c1)OCO2 was read as SENP8 block-1 9.4, CendR NRP1 mod -1.4 and SENP1 FRET inh 0.5.
Screening CN[C@@H](CO)C(=O)NC[C@H]1O[C@@H](n2cc(C)c(=O)[nH]c2=O)C[C@@H]1O returned SENP8 block-1 2.3, CendR NRP1 mod -1.9 and SENP1 FRET inh 0.1.
`C/C(=N\NC(=O)c1cc(Br)ccc1O)c1cccs1` gave SENP8 block-1 -230.6, CendR NRP1 mod 4.1, SENP7 block 19.3, SENP1 FRET inh -1.5, SENP6 block 63.3*, SENP8 block-2 33.7, SENP8 conf 27.0, SENP6 conf 39.1, SENP7 conf 29.8, Casp3 SENP sel 40.4 and Luc interf 3.7.
Screening Cn1c(/N=C/c2c[nH]c3ccccc23)nc2ccccc21 returned SENP8 block-1 17.0, CendR NRP1 mod 15.6, SENP7 block 93.0*, SENP1 FRET inh -6.2, SENP6 block 95.0*, SENP8 block-2 94.2*, SENP8 conf 95.8*, SENP6 conf 96.8*, SENP7 conf 102.9*, Casp3 SENP sel 94.3* and Luc interf 20.1.
Cc1ccc(C(=O)Nc2ncc3c(Cl)cccc3n2)cc1 was read as SENP8 block-1 4.2, CendR NRP1 mod 3.3, SENP7 block 90.7*, SENP1 FRET inh 1.6, SENP6 block 87.5*, SENP8 block-2 81.1*, SENP8 conf 82.9*, SENP6 conf 92.6*, SENP7 conf 98.7*, Casp3 SENP sel 93.2* and Luc interf 52.2*.
Screening CCOc1ccc2cc(C3CC(c4ccco4)=NN3S(C)(=O)=O)c(Cl)nc2c1 (configuration not stated) returned SENP8 block-1 -2.2, CendR NRP1 mod -13.8, SENP7 block -1.7, SENP1 FRET inh -0.7, SENP6 block -10.1 and SENP8 block-2 -9.2.
